An excerpt weighted towards active compounds, which were near 4% of everything screened.
TAAR1 antagonist: human TAAR1 antagonism; AID 624466; CHO RD-HGA16 TAAR1, Fluo-8 calcium fluorescence, antagonist; inhibition, % at 3 µM; 360,000 tested, 1.5% active; Q96RJ0;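 active = inhibition above a per-plate cutoff, the mean inhibition of test compounds on that plate plus 3 SD, cut at about 49% in these data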;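 also: 0% = DMSO plus EC80 beta-PEA response and 100% = DMSO alone without agonist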
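System: CHO RD-HGA16 cells bearing hTAAR1. Reagent: EC80 β-phenethylamine stimulus. Schedule: seeding 17-24 h prior, 75-min 37 °C, 30-min RT dye loading. Signal: Fluo-8 intracellular calcium dye fluorescence, real-time kinetic reads. Read-out: % inhibition from peak post-agonist over basal fluorescence ratio. Benchmarks: vehicle wells and EC80 agonist wells. Replicates: n of 1.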
TAAR1 agonist: agonists of human TAAR1; Q96RJ0; CHO RD-HGA16 TAAR1, Fluo-8 calcium fluorescence; vehicle wells 0%, saturating PEA agonist 100%; activation, % at 3 µM; 360,000 tested, 0.99% active; AID 624467;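 active = activation above the mean activation of all test compounds in the run plus 3 SD, cut at about 38% in these data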
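Signal – calcium-sensitive Fluo-8 signal, excitation 470-495, emission 515-575 nm · System – RD-HGA16 (CHO) cells co-expressing Gα16 and hTAAR1 · Incubation – 17-24 h seeding, 75 min 37 °C dye, 30 min RT · Compound dosing – 3 µM single concentration · Repeats – no replicates (n 1)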
CHO parental Ca: counter-screen for OX1R antagonists: effect in parental CHO cells; inhibition, % at 5.6 µM; 330,000 tested, 0.63% active; parental CHO-K1, ATP-induced calcium, Fluo-8 fluorescence;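 active = inhibition above that plate's mean sample inhibition plus 3 SD, cut at about 26% in these data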;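 also: 0% = ATP-challenged DMSO wells and 100% = DMSO wells without ATP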
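Test system: untransfected parental CHO cell line; also added: ATP stimulus; dosing: 5.6 µM, single dose; signal: calcium-sensitive Fluo-8 fluorescence; measure: percent inhibition of ATP-evoked calcium rise, normalized to controls; benchmarks: low control ATP plus DMSO, high control DMSO only; replication: one well per compound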
OX1R antag-1: antagonists of human orexin 1 receptor; O43613; CHO/OX1R cells, Fluo-8 calcium fluorescence, orexin A; inhibition, % at 5 µM; 330,000 tested, 0.43% active; AID 434989;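 active = inhibition above its plate's threshold, mean inhibition of all tested compounds on the plate plus 3 SD, cut at about 37% in these data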;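 also: 0% = orexin A challenge wells and 100% = SB-334867-A antagonist wells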
Target sequence (O43613 whole entry, looked up): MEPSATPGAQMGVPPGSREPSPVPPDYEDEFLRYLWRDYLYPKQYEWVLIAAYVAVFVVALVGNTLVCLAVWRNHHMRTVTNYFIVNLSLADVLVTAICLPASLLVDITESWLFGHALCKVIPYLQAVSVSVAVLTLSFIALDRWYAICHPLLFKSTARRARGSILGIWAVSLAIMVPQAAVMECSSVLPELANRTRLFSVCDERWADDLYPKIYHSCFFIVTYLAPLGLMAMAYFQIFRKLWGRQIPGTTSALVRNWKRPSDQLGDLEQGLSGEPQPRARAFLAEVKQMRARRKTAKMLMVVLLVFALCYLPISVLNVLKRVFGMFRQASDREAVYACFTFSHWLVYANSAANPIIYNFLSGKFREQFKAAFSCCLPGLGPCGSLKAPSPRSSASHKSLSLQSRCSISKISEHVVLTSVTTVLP
OX1R antag-2: antagonists of human orexin 1 receptor (OX1R); O43613; AID 485270; inhibition, % at 6.6 µM; 330,000 tested, 1.8% active; OX1R-expressing cells, FRET antagonist read-out; in the data active = inhibition mostly above about 38%, no sharp cut-off; inactive = mostly below about 40%;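 also: 0% = agonist challenge alone and 100% = reference antagonist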
OX1R Fluo8 conf: confirmation of human orexin 1 receptor antagonists; shares compounds with OX1R antag-1; CHO/OX1R cells, orexin A calcium Fluo-8 fluorescence; inhibition, % at 5 µM; 1,100 tested, 38% active; AID 492963; in the data active = inhibition above about 29%;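 also: 0% = agonist challenge alone and 100% = reference antagonist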
CHO Ca counter: signal in parental CHO cells, OX1R antagonist counter-screen | inhibition, % at 5.6 µM | shares compounds with OX1R antag-1 | 1,100 tested, 9.3% active | parental CHO-K1, ATP-induced calcium, Fluo-8 fluorescence;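 active = inhibition above a per-plate limit, the mean inhibition of that plate's test compounds plus 3 SD, cut at about 25% in these data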;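 also: 0% = ATP challenge with DMSO and 100% = DMSO without ATP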
OX1R HTRF confirm: confirmation of human orexin 1 receptor antagonists, HTRF format; shares compounds with OX1R antag-2; OX1R-expressing cells, HTRF antagonist assay; inhibition, % at 6.6 µM; 1,800 tested, 49% active; AID 492964; in the data active = inhibition above about 55%;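 also: CHO cells expressing OX1R stimulated with orexin A at about EC80; 0% = agonist challenge alone and 100% = reference antagonist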
CHO-K1 HTRF: counter-screen for OX1R antagonists: effect in parental CHO-K1 cells; shares compounds with OX1R antag-2; HTRF counterscreen; inhibition, % at 6.6 µM; 1,800 tested, 48% active; AID 493232; in the data active = inhibition above about 17%;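 also: 0% = agonist challenge with vehicle and 100% = vehicle alone without agonist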
* marks the source's active call; other numbers are inactive results; . = no result shown.

SMILES	TAAR1 antagonist	TAAR1 agonist	CHO parental Ca	OX1R antag-1	OX1R antag-2	OX1R Fluo8 conf	CHO Ca counter	OX1R HTRF confirm	CHO-K1 HTRF
CCN(CC)P(=O)(Nc1cccc(C(F)(F)F)c1)c1ccc(N(C)C)cc1NC(=O)c1ccco1 (stereo not drawn)	-30	4	-13	87*	82*	64*	-9	86*	-16
O=C(CSc1nnc(Cn2nnc3ccccc32)o1)N(Cc1ccc(F)cc1)c1ccccc1	32	7	10	79*	78*	51*	61*	70*	3
CN(CC(=O)Nc1nc2ccccc2s1)S(=O)(=O)c1ccc(Br)cc1	20	10	19	69*	48*	8	0	26	7
CCOC(=O)CC1C(=O)NCCN1C(=O)c1c(Cl)cccc1Cl (stereo not drawn)	-8	1	4	3	-5	.	.	.	.
O=C(Nc1nccs1)c1ccc(-c2ccc(F)c(Cl)c2)o1	12	0	-17	47*	97*	19	-15	72*	13
CCN(CC)C(=O)CSc1nc2c(sc(=S)n2-c2ccccc2OC)c(=O)n1-c1ccccc1	-1	-3	-36	31	76*	38*	-8	69*	1
CS(=O)(=O)c1ccc(C(=O)Nc2cccc(-c3nc4ccccc4[nH]3)c2)cc1	47	9	-9	29	72*	21	-5	63*	8
COc1ccc(OC)c(S(=O)(=O)N2CCC(C(=O)Nc3cccc(C)c3C)CC2)c1	3	8	-7	-12	29	.	.	.	.
Fc1cccc(-c2cc3nc(-c4ccccc4)cc(N4CCC5(CC4)OCCO5)n3n2)c1	10	2	-18	46*	72*	52*	-20	40	-11
O=C(C1CCCN(S(=O)(=O)c2cccc3nsnc23)C1)N1CCc2ccccc21 (stereo not drawn)	25	5	5	27	103*	-7	-13	25	10
N#CC(=C1CCCC1)c1nc(-c2ccccc2O)cs1	.	.	-7	67*	93*	54*	-5	94*	-4
CC(C)(C)c1ccc(NC(=O)c2ccc(=O)[nH]n2)cc1	-23	23	-6	-10	5	.	.	.	.
CC(=O)Nc1ccc2c(c1)ncn2-c1ccccc1	9	2	-5	9	6	.	.	.	.
CN(C)c1ccc(-c2ccnc3c2CC(C)(C(=O)NCCc2ccccc2)O3)cc1 (stereo not drawn)	-2	-3	.	.	.	.	.	.	.
CN(C)CCNC(=O)c1cc2c(s1)-c1ccccc1OC2	-18	2	-11	-4	21	.	.	.	.
O=C(COc1ccccc1)Nc1ccccc1C(=O)NC1CC1	0	3	-10	-21	30	.	.	.	.
CCOC(=O)c1c(C)[nH]c(C)c1C(=O)Cn1nnc(-c2ccccc2C)n1	8	8	6	29	54*	29*	7	65*	7
Cc1cc(SCC(=O)OC(C)C(=O)N(C)c2ccccc2)nc2ccccc12 (stereo not drawn)	10	2	-26	48*	38*	15	1	61*	0
O=C(NS(=O)(=O)c1ccccc1[N+](=O)[O-])[C@H]1O[C@@H](n2ccc(=O)[nH]c2=O)[C@H](O)[C@@H]1O	-24	1	.	.	.	.	.	.	.
Cc1cccc(NC(=O)NNC(=O)c2cc(-c3ccccc3Cl)nc3ccccc23)c1	.	.	-18	44*	83*	38*	6	92*	4
CCc1cccc(NC(=O)C2CCCN2S(=O)(=O)c2cccc3cccnc23)c1 (stereo not drawn)	-31	0	-30	87*	89*	50*	-9	85*	5
N#CCC(CNc1ncc(C(F)(F)F)cc1Cl)OC(=O)c1c(F)cccc1F (stereo not drawn)	21	2	-24	46	25	18	-10	.	.
Cn1c(Cc2cccs2)nnc1SCC(=O)N1CCCc2ccccc21	1	2	0	-10	4	.	.	.	.
COC(=O)c1sc(NC(=O)c2cc3c(s2)CCCC3)nc1C	9	3	-20	58*	89*	27	-17	98*	-1
CC(NS(=O)(=O)c1ccc(OCC(=O)Nc2cccc([N+](=O)[O-])c2)cc1)c1ccccc1 (stereo not drawn)	60*	15	46	54*	66*	60*	18	69*	8
SMILES	TAAR1 antagonist	TAAR1 agonist	CHO parental Ca	OX1R antag-1	OX1R antag-2	OX1R Fluo8 conf	CHO Ca counter	OX1R HTRF confirm	CHO-K1 HTRF
Cc1ccc(SCc2c(C(=O)N/N=C/c3ccc4c(c3)OCO4)nnn2-c2nonc2N)cc1	1	0	-14	34	60*	12	14	82*	7
CS(=O)(=O)Nc1cccc(NC(=O)c2ccc(-c3ccc(F)c(F)c3)c3ccoc23)c1	37	4	.	.	.	.	.	.	.
CN(Cc1ccccc1)C(=O)Cn1c(=O)oc2cc(S(=O)(=O)NCc3ccccc3)ccc21	43	18	7	25	48*	47*	7	88*	-10
CCOC(=O)c1cnc(SCc2nc(N)nc(Nc3ccccc3)n2)nc1N	0	11	-27	38	73*	35*	-24	48	6
CC1CN(S(=O)(=O)c2cccc(C(=O)NCc3ccccn3)c2)CC(C)O1 (stereo not drawn)	6	2	-8	-13	4	.	.	.	.
COc1ccc(C(=O)N/N=C(\C)CC(=O)NC2CCCCC2)c(OC)c1	7	-1	-11	-7	22	.	.	.	.
O=C(Nc1cccc(-c2nc3ccccc3s2)c1)c1ccc2c(c1)OCO2	26	10	-19	44*	87*	25	-6	94*	15
O=C(Nc1ccc2nn(-c3ccccc3)nc2c1)c1cccs1	45	11	1	33	83*	26	-2	55*	-1
Cn1c(N)c(C(=O)N/N=C/c2ccccc2)sc1=S	-4	-1	-8	91*	93*	73*	6	95*	17*
O=C(NCCN1C(=O)S/C(=C\c2ccc(Cl)cc2)C1=O)c1ccc(F)c(S(=O)(=O)N2CCOCC2)c1	-6	3	-21	-6	17	.	.	.	.
CCCCCCCCN1C(=O)[C@H](CC(=O)NCCCC)C[C@@]2(C(=O)OCC)CCCC=C12	-14	-2	.	.	.	.	.	.	.
Cc1cccc(CN2CCN(C3CN(Cc4cn(Cc5ccc(C(F)(F)F)cc5)nn4)S(=O)(=O)C3)CC2)c1 (stereo not drawn)	2	7	.	.	.	.	.	.	.
